The source of these data is ChEMBL document CHEMBL4376883, “Discovery and Optimization of Small Molecules Targeting the Protein-Protein Interaction of Heat Shock Protein 90 (Hsp90) and Cell Division Cycle 37 as Orally Active Inhibitors for the Treatment of Colorectal Cancer” (J Med Chem, 2020).

Active and inactive are the calls of the source. The calls are words filed in the database; no cut-off is given here.

The target of assay [1] is T1, Heat shock protein HSP90 (Homo sapiens, UniProt P07900+P08238). The experiment in a line: Binding affinity to recombinant […] HSP90 N-terminal domain (9 to 236 residues) (unknown origin) expressed in Escherichia coli BL21 (DE3) assessed as change in melting temperature by SYPRO dye based thermal shift assay. In a few lines: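 Hsp90 N-terminal domain (10 µM) mixed with compound at 200, 100, 50 or 10 µM in 1× PBS, pH 8.0, with 6× SYPRO Orange. Heated from room temperature to 99 °C at 1 °C/min; fluorescence read at 492 nm excitation and 610 nm emission.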

Assay [2] concerns the target T1, Heat shock protein HSP90. The experiment in a line: Binding affinity to recombinant […] HSP90 N-terminal domain (9 to 236 residues) (unknown origin) expressed in Escherichia coli BL21 (DE3) at 200 uM by NMR spectra analysis.
The target of assay [3] is T1, Heat shock protein HSP90. The experiment in a line: Binding affinity to recombinant […] HSP90 N-terminal domain (9 to 236 residues) (unknown origin) expressed in Escherichia coli BL21 (DE3) at 100 uM by STD NMR spectra analysis. In a few lines:
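STD NMR: 100 µM compound with 5 µM Hsp90 in 20 mM sodium phosphate, 150 mM NaCl, 5% DMSO, pH 7.4. Three independent experiments.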

Assay [4] has as its system Mus musculus. The experiment in a line: In vivo inhibition of HSP90-CDC37 protein-protein interaction in human HCT116 cells xenografted BALB/c mouse assessed as reduction in CDK4 level at 80 mg/kg, po administered once daily for 21 days measured post-last dose by immunohistochemical analysis. The format is functional, organism-based. In a few lines:
(§1)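 Tumours from the 21-day daily oral xenograft study (40 or 80 mg/kg) were formalin-fixed and cut into 4 µm paraffin sections. Peroxidase quenched with 3% H₂O₂; antigen retrieval by boiling in 10 mM citrate, pH 6.0. Blocked with 3% BSA; anti-CDK4 at 4 °C overnight; secondary 20 min at 37 °C. DAB detection, haematoxylin counterstain, viewed at 200×.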

In assay [5] the target is T1, Heat shock protein HSP90. The experiment in a line: Binding affinity to recombinant full-length 15N-labelled HSP90 N-terminal domain (9 to 236 residues) (unknown origin) expressed in Escherichia coli BL21 (DE3) at 250 to 500 uM by 15N 1H HSQC spectra analysis.
Assay [6] relates to HCT-116. The experiment in a line: Antitumor activity against human HCT116 cells xenografted in BALB/c mouse assessed as reduction in tumor cells at 80 mg/kg, po administered once daily for 21 days measured post-last dose by H and E staining-based imaging analysis. The format is functional, organism-based. The method, boiled down:
(§2)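 1×10^7 HCT116 cells mixed 3:1 with Matrigel were injected into the flanks of 6-week-old BALB/c nude mice, which were randomised into groups. Dosing started at mean tumour volume 125 mm³: daily oral gavage for 21 days in 0.9% saline with 5% DMSO at 40 or 80 mg/kg. Tumour volume measured daily by calipers (length×width²/2); n = 6. Tumours fixed in 4% formaldehyde, paraffin-embedded, 4 µm H&E sections.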

The test system of assay [7] is HCT-116. The experiment in a line: Antitumor activity against human HCT116 cells xenografted in BALB/c mouse assessed as tumor growth inhibition at 40 mg/kg, po administered once daily for 21 days. The format is functional, organism-based. The method, boiled down: as §2
The test system of assay [8] is HCT-116. The experiment in a line: Antitumor activity against human HCT116 cells xenografted in BALB/c mouse assessed as reduction in tumor cells at 40 mg/kg, po administered once daily for 21 days measured post-last dose by H and E staining-based imaging analysis. The format is functional, organism-based. In a few lines:
as §2
A general note: A xenograft is tissue or cells of one species grown in another, often human tumour cells in immunodeficient mice.

Assay [9] deals with Mus musculus. The experiment in a line: In vivo inhibition of HSP90-CDC37 protein-protein interaction in human HCT116 cells xenografted BALB/c mouse assessed as reduction in CDK4 level at 40 mg/kg, po administered once daily for 21 days measured post-last dose by immunohistochemical analysis. The format is functional, organism-based. The method, boiled down: as §1
The target in assay [10] is T2, Heat shock protein HSP 90-beta/Hsp90 co-chaperone Cdc37 (Homo sapiens) (UniProt P08238+Q16543). The experiment in a line: Inhibition of His-tagged HSP90/GST-tagged Cdc37 (unknown origin) protein-protein interaction at 100 uM measured after 1 hr by HTRF assay relative to control. The format is protein-complex assay. In a few lines:
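His-Hsp90 and GST-Cdc37 were premixed at a final 80 nM in PBS with 200 mM KF, pH 7.4. Compound was added and the mix incubated 1 h at 37 °C, then read by HTRF. Inhibition rate was taken at 100 μM compound.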
(In TR-FRET formats the signal depends on donor and acceptor labels being close together.)

The target in assay [11] is T1, Heat shock protein HSP90. The experiment in a line: Inhibition of recombinant full-length HSP90 ATPase activity N-terminal domain (9 to 236 residues) (unknown origin) expressed in Escherichia coli BL21 (DE3) measured after 1 hr by ADP hunter plus assay.
In assay [12] the target is T2, Heat shock protein HSP 90-beta/Hsp90 co-chaperone Cdc37 (Homo sapiens). The experiment in a line: Inhibition of HSP90-CDC37 protein-protein interaction in human HCT116 cells up to 1 uM measured after 12 hrs by coimmunoprecipitation-based Western blot assay. Type of assay: cell-based. The method, boiled down: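 HCT116 cells grown to ~90% confluence in 10 cm dishes, exposed to compound or DMSO for 12 h, then washed with ice-cold PBS and lysed in RIPA buffer (50 mM Tris, 150 mM NaCl, 1% NP-40, protease inhibitors, pH 7.4) for 1 h on ice. Hsp90 was immunoprecipitated with protein A/G magnetic beads over 3 h. Western blots probed Hsp90, Cdc37 and CDK4.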
On the technique in general: Immunoblotting shows a protein as a band on a membrane.

By ΔTm is commonly meant the change in melting temperature against a reference sample. The term inhibition denotes the change of the read-out against control, counted positive when it falls. Take `Cc1cc(C)c(S(=O)(=O)N(CC(=O)O)c2ccc(Nc3ccnc(N4CCCC4)n3)cc2)c(C)c1`: the ΔTm at Heat shock protein HSP90 [1] amounted to 2.13 °C. Moreover, the outcome at Heat shock protein HSP90 [2], on Heat shock protein HSP90 [3], at Heat shock protein HSP90 [5] and in the assay with HCT-116 [6] was Active. Moreover, in the assay with Mus musculus [4], the inhibition result is “Active”. Also, in the assay with HCT-116 [7], the TGI entry is “inactive”. Besides, in the assay on HCT-116 [8], the outcome was inactive. For the same compound, the inhibition entry in the assay on Mus musculus [9] was “inactive”. Also, in assay [10], the inhibition was 72.6%.
In general, IC50 refers to the concentration at which inhibition is half-maximal. For `CC(C)c1cc(C(=O)N2Cc3ccc(CN4CCN(C)CC4)cc3C2)c(O)cc1O` [ONALESPIB], the IC50 on Heat shock protein HSP90 [11] came to 0.15 µM. Further, in [12], the inhibition entry is “inactive”.
